The test system of series [1] is nitric oxide (NO) production in RAW 264.7 stimulated by LPS. The series can be described thus: Nitric oxide inhibition in RAW 264.7 induced by LPS. Particulars: Mus musculus, RAW264.7, 24 h, read-out: no. inhibition %. The class given is cell-based. Put shortly:
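Mouse RAW 264.7 cells at 1 × 10^6 cells/mL were treated with test compound at 10 μM or L-NAME at 250 μM. After 1 h, 1 μg/mL LPS was added for 24 h. Supernatant nitrite was measured with Griess reagent at 540 nm against a standard curve run alongside the samples.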

The subject of another series is pin-1. Particulars: read-out: IC50 (pin-1); cited from earlier work.
Series [2] in a line: MTT cytotoxicity assay on RAW 264.7. Particulars: mouse, RAW 264.7 cells. The class given is cell-based. A digest of the protocol: (§1)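 Cells were maintained in DMEM with 10% FBS and 1% pen-strep at 37 °C, 5% CO2, to 80% confluence. They were seeded in 96-well plates and exposed to test compound at 25 μM for 24 h. Viability was determined by MTT and given as % viability, mean ± SD of two independent experiments.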

Series [3] in a line: MTT cytotoxicity assay on HepG2. The class given is cell-based. The following applies: human, HepG2 cells. Put shortly: as §1
For orientation: Tetrazolium assays rely on reduction of a dye to a coloured formazan, in cell work by metabolically active cells.

Another series concerns HepG2. The following applies: dose of 100 μM; cited from earlier work.

Take `CC(=O)O[C@@H]1CC[C@@]2(C)[C@@H](CC[C@]3(C)[C@@H]2C(=O)C=C2[C@@H]4[C@@H](C)[C@H](C)CC[C@]4(C)CC[C@]23C)[C@@]1(C)C(=O)O` [compound 1, 3-acetyl-11-keto-β-boswellic acid]: the inhibition (as a rule, the share of the control response that was lost under treatment) at 10 µM in series [1] stood at 74 ± 0.1%. Moreover, in the series on pin-1, the IC50 (in general, the concentration that inhibits the measured activity by half) was 50 µM. Moreover, the viability – broadly, a read-out of living cells in per cent, often relative to untreated cells – at 24 h, 25 µM in series [2] was 92 ± 1.2%; in series [3], 86 ± 2.6%.

As for `COC(=O)[C@@H](N)CCCNC(N)=N[N+](=O)[O-]` [L-NAME, L-NG-nitro arginine methyl ester], the inhibition at 250 µM in series [1] came to 84.76 ± 0.4%.

Regarding `Cc1ccc(C(C)C)c(O)c1` [thymol], the “effect on APAP hepatotoxicity in HepG2” value with HepG2 is recorded as “ameliorated APAP hepatotoxicity”.

The values above are taken from paper PMC10601058 (ACS Omega, 2023).
